Assay results from ChEMBL document CHEMBL1155483, “Anthranilic acid replacements in a niacin receptor agonist” (Bioorg Med Chem Lett, 2010).

Test system: not listed separately
Experiment: Cmax in rat plasma
Type: ADME, organism-based
Settings: not given

In the case of NC(Cc1nc(-c2ccc(F)cn2)no1)C(=O)NC1=C(C(=O)O)CC(c2cc(F)cc(F)c2)CC1 (stereo not drawn), the Cmax is reported as 3.8 µM.

Test system: not listed separately
Experiment: Half life in rat plasma
Type: ADME, organism-based
Settings: not given

In the case of NC(Cc1nc(-c2ccc(F)cn2)no1)C(=O)NC1=C(C(=O)O)CC(c2cc(F)cc(F)c2)CC1 (stereo not drawn), the half-life is reported as 4.8 h.

Test system: not listed separately
Experiment: Oral bioavailability in mouse plasma
Type: ADME, organism-based
Settings: not given

In order of rising bioavailability:
1. C[C@H]1CC(NC(=O)CCc2nc(-c3ccc(O)cn3)no2)=C(C(=O)O)C[C@H]1c1cccc(F)c1  2%
2. O=C(CCc1ccc(-c2ccc(O)cc2)cc1)NC1=C(C(=O)O)CC(c2cccnc2F)CC1 (stereo not drawn)  12%
3. O=C(CCc1nc(-c2ccc(O)cn2)no1)NC1=C(C(=O)O)CCCC1  13%
4. O=C(CCc1ccc(-c2ccc(O)cc2)cc1)Nc1ccccc1C(=O)O  35%
5. NC(Cc1nc(-c2ccc(F)cn2)no1)C(=O)NC1=C(C(=O)O)CCCC1 (stereo not drawn)  87%

Biological target: Hydroxycarboxylic acid receptor 2 (Homo sapiens) (UniProt Q8TDS4)
Sequence (Q8TDS4 whole entry): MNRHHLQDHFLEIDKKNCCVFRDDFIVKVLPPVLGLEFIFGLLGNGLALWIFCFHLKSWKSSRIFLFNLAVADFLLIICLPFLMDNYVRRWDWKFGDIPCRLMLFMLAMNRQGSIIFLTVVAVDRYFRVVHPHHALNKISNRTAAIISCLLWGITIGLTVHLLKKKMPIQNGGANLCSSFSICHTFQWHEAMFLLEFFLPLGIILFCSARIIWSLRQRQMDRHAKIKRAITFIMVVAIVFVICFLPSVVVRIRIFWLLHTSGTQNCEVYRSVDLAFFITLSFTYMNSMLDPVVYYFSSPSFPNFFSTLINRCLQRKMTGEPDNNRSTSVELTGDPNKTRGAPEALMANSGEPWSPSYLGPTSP
Experiment: Displacement of [3H]niacin from human niacin receptor expressed in CHO-KI cells at 25 uM
Type: cell-based
Settings: not given

N#CC1CCC(NC(=O)CCc2ccc3cc(O)ccc3c2)=C(C(=O)O)C1 (stereo not drawn) gave an inhibition of 7%.

Test system: not listed separately
Experiment: Clearance in rat plasma
Type: ADME, organism-based
Settings: not given

NC(Cc1nc(-c2ccc(F)cn2)no1)C(=O)NC1=C(C(=O)O)CC(c2cc(F)cc(F)c2)CC1 (stereo not drawn) showed a clearance of 2.3 mL/min/kg.

Test system: not listed separately
Experiment: Half life in mouse plasma
Type: ADME, organism-based
Settings: not given

In order of falling half-life:
1. NC(Cc1nc(-c2ccc(F)cn2)no1)C(=O)NC1=C(C(=O)O)CCCC1 (stereo not drawn)  14 h
2. C[C@H]1CC(NC(=O)CCc2nc(-c3ccc(O)cn3)no2)=C(C(=O)O)C[C@H]1c1cccc(F)c1  3.9 h
3. O=C(CCc1ccc(-c2ccc(O)cc2)cc1)Nc1ccccc1C(=O)O  2.4 h
4. O=C(CCc1ccc(-c2ccc(O)cc2)cc1)NC1=C(C(=O)O)CC(c2cccnc2F)CC1 (stereo not drawn)  1.8 h
5. O=C(CCc1nc(-c2ccc(O)cn2)no1)NC1=C(C(=O)O)CCCC1  1.3 h

Test system: not listed separately
Experiment: Volume of distribution at steady state in rat plasma
Type: ADME, organism-based
Settings: read-out: Vdss

NC(Cc1nc(-c2ccc(F)cn2)no1)C(=O)NC1=C(C(=O)O)CC(c2cc(F)cc(F)c2)CC1 (stereo not drawn) gave a Vd of 2.4 L/kg.

Test system: not listed separately
Experiment: Cmax in mouse plasma
Type: ADME, organism-based
Settings: not given

In order of falling Cmax:
1. NC(Cc1nc(-c2ccc(F)cn2)no1)C(=O)NC1=C(C(=O)O)CCCC1 (stereo not drawn)  16 µM
2. O=C(CCc1ccc(-c2ccc(O)cc2)cc1)Nc1ccccc1C(=O)O  4 µM
3. O=C(CCc1nc(-c2ccc(O)cn2)no1)NC1=C(C(=O)O)CCCC1  3.9 µM
4. O=C(CCc1ccc(-c2ccc(O)cc2)cc1)NC1=C(C(=O)O)CC(c2cccnc2F)CC1 (stereo not drawn)  1.2 µM
5. C[C@H]1CC(NC(=O)CCc2nc(-c3ccc(O)cn3)no2)=C(C(=O)O)C[C@H]1c1cccc(F)c1  0.3 µM

Test system: not listed separately
Experiment: Clearance in mouse plasma
Type: ADME, organism-based
Settings: not given

In order of falling clearance:
1. O=C(CCc1ccc(-c2ccc(O)cc2)cc1)Nc1ccccc1C(=O)O  8.7 mL/min/kg
2. C[C@H]1CC(NC(=O)CCc2nc(-c3ccc(O)cn3)no2)=C(C(=O)O)C[C@H]1c1cccc(F)c1  5.6 mL/min/kg
3. O=C(CCc1ccc(-c2ccc(O)cc2)cc1)NC1=C(C(=O)O)CC(c2cccnc2F)CC1 (stereo not drawn)  5.4 mL/min/kg
4. O=C(CCc1nc(-c2ccc(O)cn2)no1)NC1=C(C(=O)O)CCCC1  2 mL/min/kg
5. NC(Cc1nc(-c2ccc(F)cn2)no1)C(=O)NC1=C(C(=O)O)CCCC1 (stereo not drawn)  0.5 mL/min/kg

Test system: not listed separately
Experiment: Volume of distribution at steady state in mouse plasma
Type: ADME, organism-based
Settings: read-out: Vdss

In order of falling Vd:
1. NC(Cc1nc(-c2ccc(F)cn2)no1)C(=O)NC1=C(C(=O)O)CCCC1 (stereo not drawn)  1.4 L/kg
2. O=C(CCc1ccc(-c2ccc(O)cc2)cc1)Nc1ccccc1C(=O)O  0.78 L/kg
3. C[C@H]1CC(NC(=O)CCc2nc(-c3ccc(O)cn3)no2)=C(C(=O)O)C[C@H]1c1cccc(F)c1  0.76 L/kg
4. O=C(CCc1ccc(-c2ccc(O)cc2)cc1)NC1=C(C(=O)O)CC(c2cccnc2F)CC1 (stereo not drawn)  0.42 L/kg
5. O=C(CCc1nc(-c2ccc(O)cn2)no1)NC1=C(C(=O)O)CCCC1  0.21 L/kg

Biological target: Hydroxycarboxylic acid receptor 2 (Homo sapiens) (UniProt Q8TDS4)
Experiment: Displacement of [3H]niacin from human niacin receptor expressed in CHO-KI cells in presence of human serum
Type: cell-based
Settings: not given
Method in brief: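 Membranes from CHO-K1 cells stably expressing the niacin receptor; [3H]niacin displacement titrated with and without added human serum (serum level not stated); the serum shift is given as fold change. Values are means of two independent titrations, with calculated standard errors below 15%.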

NC(Cc1nc(-c2ccc(F)cn2)no1)C(=O)NC1=C(C(=O)O)CCCC1 (stereo not drawn) and O=C(CCc1nc(-c2ccc(F)cn2)no1)NC1=C(C(=O)O)CCCC1 cannot be ordered by fold change (FC): > 400 for the first, > 400 for the second.

NC(Cc1nc(-c2ccc(F)cn2)no1)C(=O)NC1=C(C(=O)O)CC(c2cc(F)cc(F)c2)CC1 (stereo not drawn) and O=C(CCc1nc(-c2ccc(F)cn2)no1)NC1=C(C(=O)O)CC(c2cc(F)cc(F)c2)CC1 (stereo not drawn) are the same in fold change (FC): 30 for the first, 30 for the second.

O=C(CCc1ccc2cc(O)ccc2c1)NC1=C(C(=O)O)CC(c2cccc(F)c2)CC1 (stereo not drawn) and O=C(CCc1ccc2cc(O)ccc2c1)NC1=C(C(=O)O)CC(c2cc(F)cc(F)c2)CC1 (stereo not drawn) cannot be ordered by fold change (FC): > 400 for the first, > 400 for the second.

Going from Cn1cc(C2CCC(NC(=O)CCc3ccc4cc(O)ccc4c3)=C(C(=O)O)C2)cn1 (stereo not drawn) to Cn1nccc1C1CCC(NC(=O)CCc2ccc3cc(O)ccc3c2)=C(C(=O)O)C1 (stereo not drawn), the fold change (FC) falls from > 400 to 200.

CCCC1CCC(NC(=O)CCc2ccc3cc(O)ccc3c2)=C(C(=O)O)C1 (stereo not drawn) and O=C(CCc1ccc2cc(O)ccc2c1)NC1=C(C(=O)O)CC(c2ccccc2F)CC1 (stereo not drawn) cannot be ordered by fold change (FC): > 400 for the first, > 400 for the second.

Compared with O=C(CCc1ccc2cc(O)ccc2c1)NC1=C(C(=O)O)CC(c2ccc(F)nc2)CC1 (stereo not drawn), O=C(CCc1ccc2cc(O)ccc2c1)NC1=C(C(=O)O)CC(c2cccnc2F)CC1 (stereo not drawn) is higher in fold change (FC): 90 for the first, 100 for the second.

Test system: not listed separately
Experiment: Oral bioavailability in rat plasma
Type: ADME, organism-based
Settings: not given

Work on NC(Cc1nc(-c2ccc(F)cn2)no1)C(=O)NC1=C(C(=O)O)CC(c2cc(F)cc(F)c2)CC1 (stereo not drawn) yielded a bioavailability of 44%.
